The target in one data set is T1, OCTN1 (SLC22A4) (Homo sapiens, UniProt Q9H015).
T1 sequence (Q9H015 whole entry): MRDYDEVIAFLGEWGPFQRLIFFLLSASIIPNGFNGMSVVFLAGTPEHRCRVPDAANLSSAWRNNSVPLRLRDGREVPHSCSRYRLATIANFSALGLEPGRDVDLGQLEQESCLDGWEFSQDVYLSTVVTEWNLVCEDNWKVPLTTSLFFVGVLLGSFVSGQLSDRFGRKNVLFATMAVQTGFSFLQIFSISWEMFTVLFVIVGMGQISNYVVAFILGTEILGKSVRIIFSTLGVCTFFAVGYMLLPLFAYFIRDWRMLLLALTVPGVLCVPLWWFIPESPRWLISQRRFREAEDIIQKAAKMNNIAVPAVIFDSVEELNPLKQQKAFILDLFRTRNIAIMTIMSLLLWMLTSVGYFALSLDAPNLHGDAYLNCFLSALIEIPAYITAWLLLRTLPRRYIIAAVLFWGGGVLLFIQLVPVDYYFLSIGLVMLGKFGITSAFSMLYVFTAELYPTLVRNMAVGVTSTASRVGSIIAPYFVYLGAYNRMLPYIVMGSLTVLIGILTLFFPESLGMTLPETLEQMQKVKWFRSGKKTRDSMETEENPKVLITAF
Put plainly: Inhibition of OCTN1 (unknown origin) expressed in HEK293 cells assessed as reduction of [3H]ergothioneine substrate uptake at 100 uM by liquid scintillation counting. It counts as cell-based. Conditions: HEK293 cells expressing OCTN1, probe [3H]ergothioneine. In short, it runs like this: (§1)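 HEK293 cells transiently transfected with OAT, OATP or OCT plasmid (FuGENE6; 24 h, then 24 h more with sodium butyrate), or stable OCTN1/OCTN2 lines; vector-transfected cells as control. Washed, preincubated 15–60 min at 37 °C in modified Krebs-Henseleit/25 mM HEPES buffer. Uptake of radiolabelled substrate, 100 µM inhibitor. Cells lysed in NaOH and counted by scintillation; counts normalised to medium radioactivity and Lowry protein; vector uptake subtracted.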

Data set [1] relates to P-glycoprotein. The data set can be described thus: Permeability assessed as human P-glycoprotein-mediated transport across basolateral to apical side expressed in pig LLC-PK1 cells at 2 uM by liquid scintillation counting. The format is ADME, cell-based.
In data set [2] the test system is P-glycoprotein. The data set can be described thus: Permeability assessed as human P-glycoprotein-mediated active membrane transport by measuring apical to basolateral side expressed in pig LLC-PK1 cells by Transwell experiment/liquid scintillation counting. It counts as ADME, cell-based. The settings on record: read-out: permeability.
The subject of data set [3] is P-glycoprotein. Put plainly: Permeability assessed as human P-glycoprotein-mediated active membrane transport by measuring basolateral to apical side expressed in pig LLC-PK1 cells by Transwell experiment/liquid scintillation counting. The settings on record: read-out: permeability. The format is ADME, cell-based.
Data set [4] has as its target T2, Broad substrate specificity ATP-binding cassette transporter ABCG2 (Homo sapiens, UniProt Q9UNQ0).
T2 sequence (Q9UNQ0 whole entry): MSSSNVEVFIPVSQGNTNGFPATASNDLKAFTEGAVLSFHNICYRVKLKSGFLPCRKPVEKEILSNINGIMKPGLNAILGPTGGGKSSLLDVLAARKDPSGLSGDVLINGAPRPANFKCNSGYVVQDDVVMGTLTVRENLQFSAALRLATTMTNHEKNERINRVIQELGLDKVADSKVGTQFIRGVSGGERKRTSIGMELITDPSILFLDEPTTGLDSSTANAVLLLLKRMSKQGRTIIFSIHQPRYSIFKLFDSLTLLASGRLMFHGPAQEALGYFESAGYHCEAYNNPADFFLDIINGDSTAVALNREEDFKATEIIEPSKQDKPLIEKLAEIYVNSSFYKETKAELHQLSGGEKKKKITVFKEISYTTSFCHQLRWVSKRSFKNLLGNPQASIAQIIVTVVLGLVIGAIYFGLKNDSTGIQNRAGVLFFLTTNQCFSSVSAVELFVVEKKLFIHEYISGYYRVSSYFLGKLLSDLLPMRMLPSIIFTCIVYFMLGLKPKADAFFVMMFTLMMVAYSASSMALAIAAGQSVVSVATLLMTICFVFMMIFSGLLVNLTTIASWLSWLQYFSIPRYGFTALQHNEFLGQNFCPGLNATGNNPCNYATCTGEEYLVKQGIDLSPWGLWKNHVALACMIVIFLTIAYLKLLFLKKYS
The data set can be described thus: Inhibition of human BCRP expressed in MDCK2 cells assessed as reduction of [3H]E-sul substrate transport up to 100 uM by liquid scintillation counting. It counts as ADME, cell-based. Conditions: mdck-ii. In short, it runs like this: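 Membrane vesicles made from MDCKII cells expressing BCRP or MRP2, and from parental cells (1 μg/μL protein). Run in Tris-sucrose buffer, pH 7.4, with 10 mM MgCl2, creatine phosphokinase and ATP, or AMP as control. Substrates: 0.035 μM [3H]E-sul for BCRP, 2 min; 0.033 μM [3H]E217βG for MRP2, 5 min; both at 37 °C. Stopped ice-cold, filtered, and counted by scintillation.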

Data set [5] concerns the target T3, Solute carrier family 22 member 6 (Homo sapiens, UniProt Q4U2R8).
T3 sequence (Q4U2R8 whole entry): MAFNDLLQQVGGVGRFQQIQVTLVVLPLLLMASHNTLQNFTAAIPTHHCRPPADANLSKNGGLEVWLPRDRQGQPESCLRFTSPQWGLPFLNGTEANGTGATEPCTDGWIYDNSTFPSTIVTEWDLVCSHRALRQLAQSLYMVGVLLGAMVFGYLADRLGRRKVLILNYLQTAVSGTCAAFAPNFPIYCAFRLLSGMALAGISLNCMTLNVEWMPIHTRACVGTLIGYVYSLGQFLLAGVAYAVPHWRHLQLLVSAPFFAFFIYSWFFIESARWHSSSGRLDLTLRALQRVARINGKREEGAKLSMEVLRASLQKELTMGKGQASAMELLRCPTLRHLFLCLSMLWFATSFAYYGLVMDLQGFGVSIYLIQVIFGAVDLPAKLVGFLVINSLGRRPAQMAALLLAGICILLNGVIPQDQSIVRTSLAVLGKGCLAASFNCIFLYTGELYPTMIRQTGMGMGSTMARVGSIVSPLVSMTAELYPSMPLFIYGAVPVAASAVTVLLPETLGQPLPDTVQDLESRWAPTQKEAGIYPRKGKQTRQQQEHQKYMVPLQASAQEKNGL
Put plainly: Inhibition of OAT1 (unknown origin) expressed in HEK293 cells assessed as reduction of [3H]PAH substrate uptake at 100 uM by liquid scintillation counting. The format is ADME, cell-based. Conditions: hek293, 100 µM. A digest of the protocol: as §1

The values that follow come from ChEMBL document CHEMBL3525903 (Drug Metab Dispos, 2013).

For orientation: inhibition means the percentage by which the read-out fell short of the control. Regarding `CC#CCn1c(N2CCC[C@@H](N)C2)nc2c1c(=O)n(Cc1nc(C)c3ccccc3n1)c(=O)n2C` [LINAGLIPTIN], the inhibition at 100 µM on OCTN1 (SLC22A4) amounted to 19.4%. Also, the Papp B→A at 2 µM in the data set with P-glycoprotein [1] stood at 39.4 ×10⁻⁶ cm/s. Also, in the data set on P-glycoprotein [2], the Papp A→B was 25.1 ×10⁻⁶ cm/s. Further, the Papp B→A in the data set with P-glycoprotein [3] came to 27.4 ×10⁻⁶ cm/s. Also, the “inhibition (INH)” value is recorded as 24.7% in data set [4] and 1.07% in data set [5].
